Compound activity from PubChem BioAssay.
Yeast lifespan up: extends the lifespan of yeast; S. cerevisiae growth with nicotinamide, OD615; deaD strain in restrictive glucose medium; inhibition of the nicotinamide effect, % at 10 µM; 130,000 tested, 0.68% active; AID 775;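 active = inhibition above a set limit, placed 3 SD over the median of all compounds, cut at about 26% in these data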;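 note: 0% = nicotinamide-treated wells and 100% = cells grown without nicotinamide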
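Assay system: DeaD-strain S. cerevisiae. Medium: CSMM-D glucose medium, restrictive. Reagent: nicotinamide, 1.5 mM, co-present with compound. Compound: 10 µM single point, 0.25% DMSO. Schedule: culture preincubation 4 h, compound exposure 48 h, both 30 °C. Detection: absorbance at 615 nm.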
Yeast growth inh: chemicals that inhibit yeast BB579 growth in restrictive medium (lifespan-shortening candidates). S. cerevisiae BB579 growth, OD615, 48 h. inhibition, % at 10 µM. 140,000 tested, 0.51% active. AID 804;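 active = inhibition above a set limit, 3 SD over the mean compound inhibition, cut at about 44% in these data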
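Test system: S. cerevisiae DeaD strain BB579 yeast; Medium: restrictive CSMM-D medium; Compound: one dose, 10 µM compound with 0.25% DMSO; Incubation: 4 h cell preincubation, 48 h compound exposure, 30 °C humidified; Signal: OD at 615 nm; Benchmarks: amphotericin B at 10 µg/mL as positive control.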
RAM inhibit: inhibitors of the yeast RAM network | inhibition, % at 50 µM | 190,000 tested, 1.8% active | S. cerevisiae dse1pr::URA3 reporter, 5-FOA growth OD615, 2 d; analog-sensitive cbk1-as2 kinase mutant strain;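 active = inhibition above a set limit, 3 SD over mean compound inhibition, cut at about 8.4% in these data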;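 note: 0% = DMSO-only wells with no growth and 100% = 10 µM 1-NA-PP1 full growth; inhibition rescues growth on 5-FOA so higher OD means more RAM inhibition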
WT yeast gro inh: growth inhibition of WT yeast, mitochondrial fusion screen; AID 1362; 190,000 tested, 2.1% active; inhibition, % at 10 µM; mitochondrial fusion phenotypic screen, WT strain; in the data active = inhibition above about 58%; tested in S. cerevisiae
RAM efflux-def: restores 5-FOA growth of efflux-deficient yeast | shares compounds with RAM inhibit | S. cerevisiae efflux-deficient reporter strain, 5-FOA growth OD615, 2 days | max inhibition, % | 1,200 tested, under 10 active; call rule not given here;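 note: plate controls were vehicle for no effect and reference inhibitor for full effect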
* marks the source's active call; other numbers are inactive results; / = no result given. Hits are enriched below; roughly 4.3% of the tested compounds scored in any of these assays.

SMILES | Yeast lifespan up | Yeast growth inh | RAM inhibit | WT yeast gro inh | RAM efflux-def
CC(C)N=C1NN=C(c2ccc(F)cc2)CS1 | / | / | 5 | 7 | /
CN(C)S(=O)(=O)N1CCC(Cc2ccccc2)CC1 | 0 | -27 | 0 | 10 | /
CC(NCC(=O)Nc1cc(S(=O)(=O)N2CCCCCC2)ccc1Cl)c1ccccc1 (centres undefined) | / | / | 2 | 11 | /
COc1cc(S(=O)(=O)N(Cc2cccs2)CC2CCCO2)ccc1-n1cnnn1 (centres undefined) | -4 | -19 | 4 | 6 | /
Cc1ccc(-c2nc(N)c3c(-c4ccc(C)cc4)nn(C(C)(C)C)c3n2)cc1 | -4 | -4 | 1 | -11 | /
CCC1CCCCN1S(=O)(=O)c1ccc(S(=O)(=O)N(Cc2cccs2)C2CC2)cc1 (centres undefined) | 33* | -37 | 13* | -63 | 2
C/C(CC(=O)Nc1c(C)cc(C)cc1C)=N\NC(=O)c1cnccn1 | 10 | -20 | 1 | -5 | /
O=C(CSc1nnc(COc2ccc(Cl)cc2)o1)OC1CCCCC1 | 0 | -54 | 1 | 16 | /
CNC(=S)N(CCc1ccc(OC)c(OC)c1)Cc1cc2c(C)cc(C)cc2[nH]c1=O | -2 | -6 | 16* | -22 | 2
CCCOC(=O)c1ccc(Oc2c(-c3ccc(OCC)cc3O)n[nH]c2C)cc1 | -12 | -68 | 15* | 37 | 5
NC(=O)CSc1nc2ccccc2c(=O)n1Cc1ccco1 | / | -12 | 2 | -11 | /
CC(C)OC(=O)c1ccc(COC(=O)c2cccc(-c3nnc(-c4ccccc4)o3)c2)cc1 | 6 | -23 | 13* | 0 | 2
COc1ccc(OCC(O)CN(CCO)CC(O)Cn2ccc3ccccc32)cc1 (centres undefined) | 9 | -37 | 0 | -15 | /
CCOC(=O)c1ccccc1NC(=O)c1c(O)c2ccccc2n(CC)c1=O | 5 | -63 | 11* | 14 | 2
CC1CCCN(C(=O)C(C)Sc2nc(-c3ccccc3)cc(C(F)(F)F)n2)C1 (centres undefined) | 20 | -87 | 14* | 50 | 2
N#C/C(=C\c1ccc(-c2ccc(S(=O)(=O)N3CCOCC3)cc2)o1)C(=O)NC1CC1 | 4 | -55 | 13* | 14 | 2
CCN1C(=O)/C(=C/c2cc(C)n(C)c2C)SC1=Nc1ccc(OC)cc1 | -4 | -31 | 4 | 16 | /
Cc1ccc2nc(SCC(=O)Nc3nnc(SCC(N)=O)s3)[nH]c2c1 | -11 | -50 | 2 | 6 | /
C/C(=N\NC(=S)NCc1ccccc1)c1ccc(C(C)(C)C)cc1 | 0 | 26 | 11* | 63* | 5
COc1cccc(C(=O)Oc2ccccc2/C=C\C(=O)c2cc3ccccc3o2)c1 | 4 | -34 | 16* | 17 | 8
Clc1ccc(COn2c(-c3ccccc3)nc3ccccc32)cc1 | -21 | -24 | -2 | 13 | /
CCn1c(=N)n(CC(=O)c2cccc([N+](=O)[O-])c2)c2ccccc21 | 2 | -20 | 2 | -6 | /
O=C(/C=C/c1ccc(Br)cc1)N1CCN(c2cccc(C(F)(F)F)c2)CC1 | 7 | -36 | 12* | 42 | 3
Cc1nc2c(-c3ccc(F)cc3)c(C)nn2c(C)c1CCC(=O)N1CCN(c2ccccc2)CC1 | -11 | 16 | 3 | 39 | /
COc1ccc(OC)c(-c2cc(C(=O)N3CCc4ccccc4C3)no2)c1 | 44* | -49 | 12* | 62* | 2
SMILES | Yeast lifespan up | Yeast growth inh | RAM inhibit | WT yeast gro inh | RAM efflux-def
CN1CCN(c2nc(-c3ccc(Cl)s3)cs2)CC1 | / | / | 2 | 12 | /
CCC(=O)NC(c1ccc([N+](=O)[O-])cc1)c1c(O)ccc2ccccc12 (centres undefined) | -16 | -62 | 3 | 12 | /
CCCCOc1ccc(/C=C2/Sc3ccccc3C2=O)cc1 | -14 | -39 | 17* | 40 | 5
O=C(Nn1cnc2ccccc2c1=O)c1ccc([N+](=O)[O-])cc1 | / | / | 2 | 12 | /
CC(=O)Nc1sc2c(c1C(c1cccc(Cl)c1)N1CCN(CCO)CC1)CCCC2 (centres undefined) | / | / | 0 | 12 | /
Cc1cc(/C=C(\C#N)C(=O)OCC(=O)NC(=O)NC(C)(C)C)c(C)n1CCC(C)C | -6 | -47 | -1 | 15 | /
C=CCn1c(SCC(=O)c2cc(C)n(C(C)COC)c2C)nc2sc(C)c(C)c2c1=O (centres undefined) | -3 | -44 | 8 | 31 | /
Cc1ccc(Sc2ccc(NC(=O)CCl)cc2)c(C)c1 | -7 | 16 | -1 | 64* | /
O=C(NCc1ccccc1)/C(=C/c1ccc(OC(F)F)cc1)c1ccccc1 | -1 | -10 | 12* | 63* | 2
CCOC(=O)c1c(NC(=O)CSc2nncs2)sc(C)c1-c1ccccc1 | 2 | -51 | 13* | 20 | 4
Cc1ccc(C(=O)/C=C/c2cn(CC(O)CN3CCOCC3)c3ccccc23)cc1 (centres undefined) | -4 | -1 | 19* | 51 | 2
COc1ccc(Br)cc1C(=O)Nc1ccccc1-c1ccccc1 | -16 | -13 | 12* | 29 | 3
COc1ccc(NS(=O)(=O)c2ccc3oc(SCc4ccc(F)cc4)nc3c2)cc1 | 11 | -26 | 13* | 58 | 3
Cn1nc(C(F)(F)F)c(/C=N/OC(=O)c2ccccc2Cl)c1SCc1ccc(Cl)cc1 | -5 | -36 | 16* | -4 | 3
CSc1ccccc1NC(=O)COC(=O)c1ccccc1Cc1ccccc1 | -4 | -34 | 2 | 29 | /
Cc1[nH]c2ccccc2c1/C=C/c1nc2ccccc2c(=O)n1-c1ccc([N+](=O)[O-])cc1 | 4 | -7 | 11* | 6 | 4
C=CCn1c(C)cc(C(=O)CSc2nnc(NCc3ccccc3)s2)c1C | -9 | 64* | 14* | 13 | 2
Cc1nc(N2CCC(C)CC2)c2nnn(Cc3ccccc3)c2n1 | / | -25 | 1 | 56 | /
CCOC(=O)c1cnc(SC)nc1Oc1cccc(NC(=O)c2ccc(Cl)cc2)c1 | 8 | -35 | 7 | -18 | /
Cc1ccccc1OCC(=O)OCC(=O)c1ccc(OCc2ccccc2)cc1 | 6 | -27 | 12* | 24 | 4
CCCn1c(Nc2ccccc2C)nc2ccccc21 | / | 15 | 3 | 3 | /
CCn1c(/C=C/c2c(C)[nH]c3ccccc23)nc2ccccc2c1=O | 0 | -15 | 7 | 4 | /
CCCCCc1c2c(cc(O)c1C(=O)O)OC(=O)c1c(cc(OC)cc1C(=O)CCCC)O2 | / | / | 13* | 4 | 3
CCCCOC(=O)c1ccc(NC(=O)c2c(Cl)ccc(Cl)c2OC)cc1 | 0 | -36 | 18* | 44 | 3
COc1ccc(CCNC(=O)COC(=O)/C=C/c2ccc(OC)c(OC)c2)cc1 | -4 | -26 | 4 | -2 | /
SMILES | Yeast lifespan up | Yeast growth inh | RAM inhibit | WT yeast gro inh | RAM efflux-def
O=C(CO/N=C/c1ccc(OC(F)F)cc1)NC1CCCCCC1 | / | / | 0 | 33 | /
CCCc1ncc(C(O)c2ccccc2OC)n1C (centres undefined) | / | / | 2 | -3 | /
COc1ccc(S(=O)(=O)NC(N)=NCCc2ccccc2)cc1 | / | / | 0 | -3 | /
CCOc1ccc(-c2c(C(=O)N/N=C/c3ccc(OC)cc3)nnn2-c2nonc2N)cc1 | 6 | -24 | 12* | -3 | 1
COc1ccc(S(=O)(=O)N2CCOCC2)cc1NC(=O)COC(=O)C1COc2ccccc2O1 (centres undefined) | -2 | -42 | 1 | -4 | /
COC(=O)c1ccc(C(=O)OC)c(NC(=S)N2CCOCC2)c1 | / | / | 0 | -10 | /
COc1cc(S(=O)(=O)Nc2ccccc2)ccc1N=Cc1c(C)[nH]n(-c2ccc(C)cc2)c1=O | 0 | -23 | 13* | 18 | 1
